MC4R barr agon = agonists of human melanocortin 4 receptor (MC4R) beta-arrestin | AID 540308 | P32245 | activation, % at 8.9 µM | hit rate 0.98% among 360,000 | U2OS MC4R beta-arrestin complementation, luminescence; percent of melanotan II response, DMSO zero;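 active means activation above a per-plate cutoff, the mean activation of sample wells on that plate plus 3 SD, cut at about 8% in these data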
Target sequence (P32245 whole entry, looked up): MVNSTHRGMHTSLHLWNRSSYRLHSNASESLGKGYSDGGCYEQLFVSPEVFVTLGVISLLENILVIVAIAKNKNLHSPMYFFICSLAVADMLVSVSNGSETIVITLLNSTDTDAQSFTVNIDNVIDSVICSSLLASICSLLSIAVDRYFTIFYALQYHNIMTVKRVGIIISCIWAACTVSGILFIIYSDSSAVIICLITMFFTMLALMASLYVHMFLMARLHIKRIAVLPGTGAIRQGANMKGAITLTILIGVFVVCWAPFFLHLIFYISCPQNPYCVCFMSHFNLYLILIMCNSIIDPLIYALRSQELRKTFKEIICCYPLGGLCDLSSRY
A1 inh = inhibitors of the anti-apoptotic protein A1, read as caspase activation; MEF A1-2A-BIM cells, Caspase-Glo 3/7 luminescence, 3 h; percent of clofoctol response, vehicle zero; hit rate 0.066% among 330,000; caspase activation, % (concentration not given with the values);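 active means over half of replicate activation scores above 10%, or exactly half above 10 with the replicate mean above 10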
CHOP UPR activ = activators of apoptotic arm of unfolded protein response (CHOP); CHO-CHOP luciferase reporter, UPR activation, luminescence; percent of tunicamycin response over DMSO baseline; activation, % at 10 µM; hit rate 0.34% among 330,000;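 active means at 10 µM dose, activation of 40% or more, normalized to positive control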
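measured by = luciferase luminescence | assay system = CHO-CHOP cells, stable luciferase reporter of PERK-eIF2a-CHOP signalling | amount = 500 reporter cells seeded per well | timing = 6 h compound exposure at 37 °C after overnight seeding | controls = positive tunicamycin 10 µg/mL, negative DMSO alone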
UPR XBP1 act = adaptive UPR (XBP1) activation; CHO-XBP1 luciferase reporter, IRE1-XBP1 UPR activation, luminescence; percent of tunicamycin response, DMSO as zero; activation, % at 20 µM; hit rate 0.33% among 330,000;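 active means versus positive control, 20 µM dose yields 30% or more activation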
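Material: IRE1-XBP1 luciferase reporter CHO line / Quantity: one thousand reporter cells per well / Buffer or medium: F12 with 10% serum / Compound: 20 µM single concentration, DMSO 1% / Times: 6 h treatment, 37 °C / Detection: Steady-Glo luciferase glow luminescence, 10 min after reagent addition / Benchmarks: tunicamycin high, DMSO low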
MC4R antagonist = antagonists of human melanocortin 4 receptor (MC4R). P32245. MC4R-expressing cells, MTII-stimulated cAMP, LANCE TR-FRET. inhibition, % at 6.5 µM. hit rate 0.48% among 360,000. AID 540295;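 active means inhibition above its plate's cutoff, the mean of tested wells on that plate plus 3 SD, cut at about 29% in these data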
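Material – human MC4R-expressing U2OS cells · Repeats – no replicates · Detection – TR-FRET with Eu-cAMP and labeled anti-cAMP, 671 nm · Times – compound 30 min, challenge 1 h, detection 1 h · Compound – single nominal compound dose of 6.5 µM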
UPR CHOP confirm = confirmation of apoptotic unfolded protein response (CHOP) activators; hit rate 64% among 1,000; shares compounds with CHOP UPR activ; activation, % at 10 µM; CHO-CHOP cells, CHOP-luciferase reporter luminescence; percent of tunicamycin response, DMSO as zero; in the data active means activation above about 33%
UPR XBP1 confirm = confirmation of adaptive unfolded protein response (XBP1) activators; shares compounds with UPR XBP1 act; CHO-XBP1 IRE1-XBP1 luciferase reporter, luminescence; activation, % at 20 µM; hit rate 63% among 1,000; AID 485299;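 active means reporter signal at least 30% of the positive control's activation in two or more of four replicate wells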
Each line names hits and unclear results; the compound was inactive in the other large screens (follow-up assays come after a bar, where shown). Shown are actives, neighbours in structure and some others; about 2% of the full set was active somewhere.

Nc1ccccc1NC(=O)c1ccccc1	none
CCOC(=O)c1nnc(-c2ccc(C)cc2)nc1Oc1ccccc1Cl	UPR XBP1 act 37 | UPR XBP1 confirm 49
CC1CCN(Cc2c(C(=O)N/N=C/c3cccc(C(F)(F)F)c3)nnn2-c2nonc2N)CC1	none
O=C(Nc1ccc2c(c1)OCO2)c1csc([C@H]2C[C@H](O)[C@@H](CO)O2)n1	none (no result: A1 inh, CHOP UPR activ, UPR XBP1 act)
c1ccc(Oc2c3ccccc3nc3ccccc23)cc1	UPR XBP1 act 63 (no result: MC4R barr agon, MC4R antagonist) | UPR XBP1 confirm 67
CCOC(=O)C1CCCN(C(=O)c2ccc(F)c(C)c2)CC1 (centres undefined)	none (no result: A1 inh, CHOP UPR activ, UPR XBP1 act)
COc1ccc(CNC(=O)CSc2nc(-c3ccccc3)cc(-c3cccs3)c2C#N)cc1	CHOP UPR activ 44.7, UPR XBP1 act 33.0 | UPR CHOP confirm inactive | UPR XBP1 confirm inactive
CC(C)(C)c1ccc2c(c1)OC(C(=O)N/N=C\c1ccncc1)CO2 (centres undefined)	none
O=C(N/N=C/c1ccc(O)c(O)c1)c1ccc(CSc2cccc3cccnc23)cc1	CHOP UPR activ 106.2, UPR XBP1 act 50.8 | UPR CHOP confirm inactive | UPR XBP1 confirm 54.4
COc1ccc(/C=C/c2nc3cc(-c4ccccc4)ccc3o2)cc1O	CHOP UPR activ 45.2, UPR XBP1 act 38.7 | UPR CHOP confirm 50.0 | UPR XBP1 confirm 29.2
COc1c(C)cc(C(O)c2ncc(-c3ccccc3F)[nH]2)cc1C (centres undefined)	none (no result: A1 inh, CHOP UPR activ, UPR XBP1 act)
CC(=O)Nc1ccc(C(=O)N2CCCC(c3cc(C(=O)NCc4cccnc4)no3)C2)cc1 (centres undefined)	none (no result: A1 inh, CHOP UPR activ, UPR XBP1 act)
O=C(NCc1ccccc1)c1cc(C2COCCN2S(=O)(=O)c2ccccc2)on1 (centres undefined)	none (no result: A1 inh, CHOP UPR activ, UPR XBP1 act)
CCc1nc(N=Nc2c(O)[nH]c3ccccc23)c2c3c(sc2n1)CCC3	A1 inh 8.9, CHOP UPR activ 94.4, UPR XBP1 act 34.9 | UPR CHOP confirm 75.9 | UPR XBP1 confirm 167.8
CCCCNC(=O)c1cccnc1SCC(=O)Nc1ccccc1OC	none
COc1ccc(-c2cc(=Nc3c(C)n(C)n(-c4ccccc4)c3=O)c3ccccc3o2)cc1	none
CCCCNC(=O)c1ccc(Cn2c(=S)[nH]c3c([nH]c4ccc(OC)cc43)c2=O)cc1	A1 inh 51, UPR XBP1 act 41 | UPR XBP1 confirm 64
CCCCC(=O)NNC(=O)CC(=O)Nc1ccccc1C(=O)O	none
Oc1cccc(/C=N/Nc2cc(N3CCOCC3)nc(N3CCOCC3)n2)c1	none
CC1CCN(Cc2c(C(=O)N/N=C/c3ccc(C(F)(F)F)cc3)nnn2-c2nonc2N)CC1	MC4R barr agon 24, UPR XBP1 act 30 | UPR XBP1 confirm 40
O=C(Nc1ccc(F)c(Cl)c1)c1cc(C2CCCCN2C(=O)c2ccc3c(c2)CCO3)on1 (centres undefined)	none (no result: A1 inh, CHOP UPR activ, UPR XBP1 act)
O=C1c2ccccc2-n2c1nc1ccccc1c2=O	CHOP UPR activ 77.3, UPR XBP1 act 34.2 | UPR CHOP confirm inactive | UPR XBP1 confirm inactive
CC(=O)Nc1cc(-c2ccc(CO)cc2)cn2c(-c3ccc(F)cc3)cnc12	none (no result: A1 inh, CHOP UPR activ, UPR XBP1 act)
Cc1cc(C)c2c(CCl)cc(=O)oc2c1	UPR XBP1 act 41 | UPR XBP1 confirm 38
O=[N+]([O-])c1ccc(N/N=C/c2ccc(OCc3cccc4ccccc34)cc2)nc1	UPR XBP1 act 74 | UPR XBP1 confirm 34
CC1CCc2c(sc(NC(=O)CCc3nc4ccccc4c(=O)[nH]3)c2C#N)C1 (centres undefined)	UPR XBP1 act 169 | UPR XBP1 confirm 198
Cc1ccc(C(=O)c2cc(C)sc2N)cc1	none
